{"source": "paper PMC10785664", "about": "(ACS Omega, 2023)", "tested_on": "A549 cells", "test": "MTT cell viability, antiproliferative action on A549 cells", "type": "cell-based", "conditions": "Homo sapiens, A549, 72 h, read-out: % cell viability", "procedure,_shortened": "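A549 cells in DMEM with 10% FBS and 1% penicillin-streptomycin (37 °C, 5% CO₂) were grown to 90% confluence, seeded at 2.5 × 10⁴ cells/mL in 96-well plates and left 24 h. Dosing solutions at 25, 50 and 100 µg/mL in PBS/0.2% DMSO were added in triplicate, followed by 72 h incubation. MTT (5 mg/mL) was added for 4 h, then acid-isopropanol overnight. A570/620 was read; viability was blank-corrected relative to untreated controls.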", "data": [{"compound": "CC(=O)O[C@H]1C(=O)[C@@]2(C)[C@H]([C@H](OC(=O)c3ccccc3)[C@]3(O)C[C@H](OC(=O)[C@H](O)[C@@H](NC(=O)c4ccccc4)c4ccccc4)C(C)=C1C3(C)C)[C@]1(OC(C)=O)CO[C@@H]1C[C@@H]2O", "note": "[PTX, paclitaxel]", "values": [{"measurement": "viability at 25 µg/mL", "value": 31.2, "unit": "%"}, {"measurement": "viability at 50 µg/mL", "value": 26.5, "unit": "%"}, {"measurement": "viability at 100 µg/mL", "value": 20.2, "unit": "%"}]}]}
